GSIS activator – GLuc luminescence reporter in INS-1E cells, primary screen for activators of glucose-dependent secretion of insulin; INS-1E GLuc reporter insulin secretion, 2-3 h; activation, % at 16.6 µM; 0.61% of 370,000 active;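 active = lowest replicate activation of at least 40%, so every replicate reaches that level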;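 note: 0% = median of neutral control wells and 100% = median of IBMX positive control wells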
Xi reactivation – X-chromosome reactivation activator | XiGFP mouse fibroblasts, % GFP-positive cells imaging, 3 d; cells co-treated with 5-aza-dC sensitizer; scaled so ellipticine positive control = 100% | activation, % at 7.58 µM | 0.055% of 360,000 active | AID 743238;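 active = mean normalized replicate activation at least 10% and every replicate at or above 10%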;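 note: 0% = median of on-plate neutral control wells and 100% = ellipticine 6 µM median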
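material = 68-5-11 XiGFP fibroblast line | medium = DMEM plus 5-aza-dC sensitizer | schedule = 3 days compound exposure | benchmarks = positive control ellipticine, 6 µM final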
EWS-Fli block – inhibitors of EWS/Fli oncoprotein transcriptional activity; 0.67% of 350,000 active; A673 NR0B1-luciferase reporter, viability-normalised; inhibition, % at 12.6 µM; AID 651661;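 active = mean inhibition of at least 50% after viability correction, with every replicate also passing that limit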;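 note: firefly luciferase signal divided by Alamar Blue viability fluorescence both relative to DMSO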
PAX8 inh HTS – lowers PAX8-driven luciferase in RMG-I cells. RMG-I TPO-luciferase reporter, SteadyGlo, 24 h. inhibition, % at 12.6 µM. 1.2% of 360,000 active;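 active = mean replicate inhibition at least 60% with every replicate also reaching 60%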;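 note: luciferase light reporting Pax8 driven TPO promoter activity; plate controls were median of neutral control wells for no effect and mitoxantrone controls for full effect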
PGC1a acetyl inh – lowers PGC1a acetylation signal in U2OS cells; AlphaScreen anti-acetyl-lysine; with virally co-expressed GCN5 acetyltransferase; 0.17% of 350,000 active; inhibition, % at 15.6 µM;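 active = every replicate shows inhibition of at least 40%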;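 note: 0% = neutral control wells and 100% = positive control wells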
AF4-AF9 inh – inhibitors of human MLL-AF4/AF9 interaction; 0.47% of 350,000 active; AlphaScreen, biotin-AF4 peptide binding to FLAG-AF9; inhibition, % at 10 µM; P42568;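 active = every replicate reaching a set inhibition limit, whatever the replicate mean, cut at about 25% in these data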;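 note: 0% = plate neutral control median and 100% = total signal loss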
Target sequence (P42568 whole entry, looked up): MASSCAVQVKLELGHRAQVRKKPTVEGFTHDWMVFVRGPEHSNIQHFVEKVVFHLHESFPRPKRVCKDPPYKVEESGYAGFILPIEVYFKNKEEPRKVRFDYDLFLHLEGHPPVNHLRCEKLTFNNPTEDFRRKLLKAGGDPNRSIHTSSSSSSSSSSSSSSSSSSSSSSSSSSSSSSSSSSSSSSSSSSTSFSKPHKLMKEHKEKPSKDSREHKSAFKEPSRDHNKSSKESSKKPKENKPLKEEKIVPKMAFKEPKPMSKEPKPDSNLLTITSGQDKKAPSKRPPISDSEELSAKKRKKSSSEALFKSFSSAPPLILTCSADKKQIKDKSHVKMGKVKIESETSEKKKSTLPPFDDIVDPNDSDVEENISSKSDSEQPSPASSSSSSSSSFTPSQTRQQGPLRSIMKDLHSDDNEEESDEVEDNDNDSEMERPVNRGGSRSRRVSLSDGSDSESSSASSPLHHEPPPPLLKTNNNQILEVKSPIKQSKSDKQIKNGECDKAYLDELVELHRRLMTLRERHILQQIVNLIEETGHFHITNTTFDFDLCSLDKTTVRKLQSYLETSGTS
* hit, by the source's call; nt = not tested or not shown. Most compounds without a hit are left out; they make up all but 2.1% or so of the library.

SMILES	GSIS activator	Xi reactivation	EWS-Fli block	PAX8 inh HTS	PGC1a acetyl inh	AF4-AF9 inh
Cc1cc(C(=O)OCC(=O)NCc2ccccc2)c2ccccc2n1	67*	0	1	8	-2	-2
Cc1[nH]c2ccccc2c1/C=N/Nc1ccc([N+](=O)[O-])cc1	1	75*	-46	42	nt	11
CN(C)c1ccc(CN(CC2CCCO2)C(=O)c2cc3ccccc3o2)cc1 (centres undefined)	-24	0	-7	7	-4	26*
CCCNC(=O)N1CC2(CN(CC3CCCC3)C2)c2c(n(C)c3cc(OC)ccc23)[C@H]1CO	-15	0	-6	-2	nt	28*
Cn1c(NC2CCCCC2)cc(=O)n(C)c1=O	7	0	0	-20	nt	-2
C[C@H]1CN([C@@H](C)CO)C(=O)c2c(c3ccccc3n2C)-c2ccccc2CO[C@H]1CN(C)Cc1ccc2c(c1)OCCN2C	-11	0	8	1	-2	44*
Cc1noc(C)c1S(=O)(=O)Nc1ccc2c(c1)C(=O)N([C@H](C)CO)C[C@H](C)[C@@H](CN(C)Cc1ccc(Cl)c(Cl)c1)OCCCC[C@H](C)O2	2	0	nt	21	-6	-2
Cc1ccc(NC2c3ncccc3C(=O)N2C2CCCCC2)cc1 (centres undefined)	56*	nt	nt	nt	12	nt
CO[C@H](CN(C)C(=O)C1CC1)[C@H](C)CN(C(=O)Nc1ccc(C(F)(F)F)cc1)[C@@H](C)CO	-36	0	-4	-19	-3	0
Cc1ccc(-c2ccc3c(c2)O[C@@H](CN(C)C(=O)Nc2ccccc2)[C@@H](C)CN([C@H](C)CO)S3(=O)=O)cc1	-24	0	-19	68*	-3	1
COCCCNC(=O)C[C@H]1C[C@@]2(C(=O)OC)C(=C[C@H](C(C)(C)C)O[C@@H]2C)N(CCC2=CCCCC2)C1=O	nt	0	-4	-5	nt	0
COc1ccccc1C(=O)N1C[C@@H]2[C@H](c3ccccc31)[C@@H](CO)N2C(=O)C1CC1	12	0	10	-4	-1	nt
CCCc1cc(=O)[nH]c2nnc(SCC(=O)N3CC(C)OC(C)C3)n12 (centres undefined)	55*	0	2	-12	11	-8
CNC(=O)C[C@@H]1CC[C@@H]2[C@@H](COc3ccc(NC(=O)c4cc(C)on4)cc3C(=O)N2C)O1	6	0	-5	-53	-4	nt
CCCN1C[C@H](C)[C@@H](OC)CN(C)C(=O)c2ccc(NC(=O)c3cccc(F)c3)cc2OC[C@@H]1C	-23	0	7	5	-4	39*
CCOC(=O)C1=C(C)N(c2ccc(C)cc2)C(=O)/C1=C\c1cccs1	nt	nt	nt	nt	4	nt
COc1ccccc1C(C)NS(=O)(=O)c1ccc(Cl)nc1 (centres undefined)	44*	0	-4	-5	nt	-2
CN1C(=O)c2cc(NC(=O)c3ccc(C(F)(F)F)cc3)ccc2OC[C@@H]2O[C@@H](CC(=O)NC3Cc4ccccc4C3)CC[C@@H]21	nt	nt	18	51	-9	-2
Cc1noc(C)c1S(=O)(=O)N1CCCCC1c1cc(C(=O)Nc2cccc3c2CCCC3)no1 (centres undefined)	-18	0	-12	8	-3	-1
Cc1cc(C)nc(NS(=O)(=O)c2ccc(N/C=C/C(=O)c3ccc(Cl)c(Cl)c3)cc2)n1	63*	1	nt	9	-4	nt
Cn1cccc1/C=C1\SC(=Nc2cccc(O)c2)NC1=O	-22	0	-11	-111	-2	25*
Cc1cccn2cc(CCNS(=O)(=O)c3cccs3)nc12	42*	3	-17	-26	6	6
CCn1ncc2c1C(=O)NC1c3ccccc3C(=O)N21 (centres undefined)	51*	nt	nt	-16	-4	nt
Cc1ccc(S(=O)(=O)NCC[C@H]2CC[C@H](NS(=O)(=O)c3ccccc3Cl)[C@@H](CO)O2)cc1	1	1	10	6	1	-1
O=C(Nc1ccc(CN2CCOCC2)cc1)c1ccccc1F	nt	nt	nt	-134	nt	nt
SMILES	GSIS activator	Xi reactivation	EWS-Fli block	PAX8 inh HTS	PGC1a acetyl inh	AF4-AF9 inh
COc1cccc(-c2cc(NC=O)c3ncc(-c4cc(OC)c(OC)c(OC)c4)n3c2)c1	3	2	53*	26	-47	-2
COc1cc2c(cc1OC)C1=C(C#N)CC/C(=N\S(=O)(=O)c3cccc(Cl)c3)N1CC2	nt	nt	nt	nt	37	nt
O=C(/C=C/c1cccc(C(F)(F)F)c1)Nc1cccc(C(F)(F)F)c1	-26	nt	nt	nt	-6	nt
C[C@@H]1CCCCO[C@H](CN(C)C(=O)C2CCCCC2)[C@@H](C)CN([C@H](C)CO)C(=O)c2cc(NS(=O)(=O)c3ccc(Cl)cc3)ccc2O1	25	0	2	-2	7	-3
O=C1N[C@@H](c2ccccc2)COCc2cn(nn2)CC[C@@H]1Cc1ccc(-c2ccccc2)cc1	-8	0	nt	nt	nt	nt
COc1ccc(C(CNC(=O)COc2cc(C)ccc2Cl)N2CCCCC2)cc1 (centres undefined)	5	0	4	6	20	1
COc1ccc(-c2cc3nc(C)c(CCC(=O)NCc4ccco4)c(C)n3n2)c(OC)c1	nt	nt	nt	nt	-12	nt
COc1ccc(CCN2C(=O)C=CC2=O)cc1OC	205*	0	25	95*	0	5
O=C(C[C@@H]1CC[C@H](NS(=O)(=O)c2ccc(F)cc2)[C@H](CO)O1)NC1CCC1	-5	-1	7	1	-10	-5
COCCN(C(=O)COC(=O)/C=C/c1cccc(OC)c1)c1c(N)n(CC(C)C)c(=O)[nH]c1=O	0	1	-2	67*	4	4
Cc1noc(C)c1S(=O)(=O)Nc1ccc2c(c1)C(=O)N([C@H](C)CO)C[C@H](C)[C@H](CN(C)S(=O)(=O)c1ccc(F)cc1)O2	-15	-1	13	nt	-6	-1
C[C@@]12C(C[C@H](O)[C@@]34C[C@@H](CCC13)[C@@H](CO)C4=O)[C@](C)(C(=O)O)CC[C@@H]2O (some centres undefined)	-7	0	14	17	-7	-2
Cc1ccccc1S(=O)(=O)N1C[C@H](O)COC[C@H]2O[C@@H](CC(=O)N3CCOCC3)CC[C@@H]21	10	0	1	-9	-1	-1
O=C(C[C@@H]1C[C@H]2c3cc(NC(=O)c4ccc5c(c4)OCO5)ccc3O[C@H]2[C@H](CO)O1)NCc1cccnc1	0	0	-6	-13	4	-2
O=C(O)CSCC(=O)Nc1cc(C(F)(F)F)ccc1Cl	49*	nt	nt	nt	-3	nt
CO[C@H]1CN(C)C(=O)c2ccc(NC(C)=O)cc2OC[C@@H](C)N(C(=O)C2CC2)C[C@@H]1C	-5	1	-6	1	-12	-1
Cc1cc(SCC(=O)c2cccs2)nc2c(C)cccc12	nt	nt	nt	nt	1	nt
COc1cc(OC)c2c(-c3cccc(-c4ccc(O)cc4)c3)cc(=O)oc2c1	11	0	53*	41	8	-1
O=C1/C(=C\c2ccccc2)CCC/C1=C/c1ccccc1	0	1	1	10	nt	11
Cc1noc(C)c1S(=O)(=O)N(C)C[C@@H]1OCCCC[C@H](C)Oc2ccc(NS(=O)(=O)c3cccs3)cc2C(=O)N([C@H](C)CO)C[C@H]1C	0	0	-13	2	0	4
CCCCN(C)CCNC(=O)c1cc(-c2cccnc2)nc2ccc(S(=O)(=O)N3CCC(C)CC3)cc12	9	1	nt	13	13	6
